Test results published in ChEMBL document CHEMBL1150161, “New taxane diterpenoids from the leaves and twigs of Taxus sumatrana” (J Nat Prod, 2002).
In brackets after ≈: the same amount, converted by molar mass.

Assays:
[1] = Cytotoxicity against human HEPA 59T/VGH cells after 72 hrs by methylene blue assay; format: functional, cell-based
In short: (§1)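 Cells kept in RPMI-1640 at 37 °C under 5% CO2, seeded at 2880 cells/well and left 3 h before sample or standard drug was added. Samples prepared at 1, 10, 40 and 100 µg/mL (stock, not final). Incubated 37 °C for 3 days. Cells then fixed in 10% formaldehyde/0.9% saline, stained with methylene blue in borate buffer, and eluted with EtOH–0.1 M HCl (1:1). Read at A650. IC50 is the concentration giving 50% absorbance reduction versus untreated cells.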

KB = experiment: Cytotoxicity against human KB cells after 72 hrs by methylene blue assay; format: functional, cell-based; in short: as §1

SMILES	IC50 [1]	IC50 (KB)
CC(=O)O[C@H]1C(=O)[C@@]2(C)[C@H]([C@H](OC(=O)c3ccccc3)[C@]3(O)C[C@H](OC(=O)[C@H](O)[C@@H](NC(=O)c4ccccc4)c4ccccc4)C(C)=C1C3(C)C)[C@]1(OC(C)=O)CO[C@@H]1C[C@@H]2O [PACLITAXEL]	0.001 µg/mL (≈ 0.00117 µM)	0.001 µg/mL (≈ 0.00117 µM)
CC(=O)O[C@H]1C[C@@]23C(=C1C)[C@@](O)(C(=O)OC2(C)C)[C@]1(C)[C@@H](OC(C)=O)C[C@H]2OC[C@@]2(OC(C)=O)[C@H]1[C@@H]3OC(=O)c1ccccc1	3.09 µg/mL (≈ 4.93 µM)	8.96 µg/mL (≈ 14.3 µM)
CC(=O)O[C@H]1C2[C@@](C)([C@@H](O)C[C@H]3OC[C@@]23OC(C)=O)[C@@H](O)[C@H](O)C2=C(C)[C@@H](O)C[C@]21C(C)(C)O (some centres not stated) [TAXUMAIROL Q]	14.5 µg/mL (≈ 30 µM)	16.2 µg/mL (≈ 33.5 µM)
CC(=O)O[C@@]12CO[C@@H]1C[C@H](O)[C@]1(C)[C@@H]2[C@H](OC(=O)c2ccccc2)[C@]23C[C@H](O)C(C)=C2[C@@]1(O)C(=O)OC3(C)C [WALLIFOLIOL]	0.1 µg/mL (≈ 0.184 µM)	0.56 µg/mL (≈ 1.03 µM)
CC(=O)O[C@H]1C[C@@]23C(=C1C)[C@@](O)(C(=O)OC2(C)C)[C@@]1(C)[C@H]([C@@H]3OC(=O)c2ccccc2)[C@]2(OC(C)=O)CO[C@@H]2C[C@@H]1O	13.9 µg/mL (≈ 23.8 µM)	2.91 µg/mL (≈ 4.98 µM)
CC(=O)O[C@@]12CO[C@@H]1C[C@H](OC(=O)c1ccccc1)[C@]1(C)[C@@H]2[C@H](OC(=O)c2ccccc2)[C@]23C[C@H](OC(=O)c4ccccc4)C(C)=C2[C@@]1(O)C(=O)OC3(C)C	4.83 µg/mL (≈ 6.43 µM)	15.4 µg/mL (≈ 20.6 µM)
C=C1[C@@H](O)C[C@H](OC(C)=O)[C@]2(C)[C@@H](OC(C)=O)[C@H](OC(C)=O)C3=C(C)C(=O)C[C@@H]([C@@H](OC(C)=O)[C@H]12)C3(C)C [TAXUSPINE F]	3.31 µg/mL (≈ 6.19 µM)	16.9 µg/mL (≈ 31.6 µM)
CO[C@@]12[C@H](COC(N)=O)C3=C(C(=O)C(C)=C(N)C3=O)N1C[C@@H]1N[C@@H]12 [MITOMYCIN]	0.01 µg/mL (≈ 0.0299 µM)	0.01 µg/mL (≈ 0.0299 µM)
CC(=O)O[C@H]1C[C@H]2OC[C@@]2(OC(C)=O)[C@H]2[C@H](OC(C)=O)[C@]3(C(C)(C)O)C[C@H](OC(=O)c4ccccc4)C(C)=C3[C@@H](OC(=O)c3ccccc3)[C@H](OC(C)=O)[C@]12C	> 20 µg/mL	9.69 µg/mL (≈ 12.5 µM)
CC(=O)O[C@H]1C[C@]2(C(C)(C)O)C(=C1C)[C@@H](OC(C)=O)[C@H](OC(C)=O)[C@@]1(C)[C@@H](OC(C)=O)C[C@H]3OC[C@@]3(OC(C)=O)[C@H]1[C@@H]2OC(C)=O	6.02 µg/mL (≈ 9.22 µM)	4.92 µg/mL (≈ 7.54 µM)
CC(=O)O[C@H]1C[C@@]2(O)[C@H]3OC[C@]4(O)[C@@H](OC(C)=O)C[C@H](OC(=O)c5ccccc5)[C@](C)([C@H]34)[C@@H](OC(=O)c3ccccc3)[C@H](OC(C)=O)C(=C1C)C2(C)C	7.02 µg/mL (≈ 9.55 µM)	12.8 µg/mL (≈ 17.4 µM)
